Reference: ChEMBL document CHEMBL1764990, “Caffeic acid phenethyl ester inhibits PDGF-induced proliferation of vascular smooth muscle cells via activation of p38 MAPK, HIF-1α, and heme oxygenase-1” (J Nat Prod, 2011)
Calls of active or inactive are those of the source.

Columns and labels:
VSMC [1] = experiment: Inhibition of AKT phosphorylation in PDGF-stimulated rat VSMC at 5 uM treated for 30 mins before 10 mins of cell stimulation by Western blot analysis; assay type: cell-based
Procedure, shortened: (§1)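 Quiescent rat aortic VSMCs (serum-free DMEM 24 h) pretreated 30 min with vehicle or 5 μM compound, then stimulated with PDGF (20 ng/mL) for 10 min. Total lysates analysed by Western blot for phospho-AKT, ERK, JNK, STAT3 and p38, with tubulin or actin.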

Rattus norvegicus [2] = organism: Rattus norvegicus; experiment: Inhibition of NF-kappaB activation in rat VSMC at 5 uM
VSMC [3] = experiment: Decrease in basal ROS level in PDGF-stimulated rat VSMC at 5 uM pretreated with compound for 30 mins measured after upto 23 hrs of post stimulation using H2DCF by flow cytometric analysis; assay type: functional
Procedure, shortened: (§2)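 Quiescent rat aortic VSMCs pretreated 30 min with 5 μM compound or vehicle, then stimulated with PDGF (20 ng/mL). At set times up to 23 h, total intracellular ROS measured by flow cytometry of oxidized H2DCF (H2DCFDA probe). n = 3, ANOVA.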

VSMC [4] = experiment: Induction of HO-1 protein expression in rat VSMC at 5 uM measured after 16 hrs in presence of 10 to 100 uM of HIF-1alpha inhibitor […] treated for 15 mins by immunoblot analysis; assay type: functional
Procedure, shortened: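 Rat aortic VSMCs pretreated 15 min with the HIF-1α inhibitor YC-1 at graded levels (up to 100 μM), then given 5 μM compound or vehicle for 16 h. HO-1 read by immunoblot.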

VSMC [5] = experiment: Inhibition of PDGF-stimulated rat VSMC proliferation; assay type: functional
VSMC [6] = experiment: Inhibition of rat VSMC proliferation at 5 uM; assay type: functional
VSMC [7] = experiment: Induction of cell cycle arrest in rat VSMC at G1 phase assessed as inhibition of retinoblastoma protein phosphorylation treated for 30 mins before 12 hrs of PDGF challenge by Western blot analysis; assay type: functional, cell-based
VSMC [8] = experiment: Inhibition of tubulin phosphorylation in PDGF-stimulated rat VSMC at 5 uM treated for 30 mins before 10 mins of cell stimulation by Western blot analysis; assay type: cell-based
VSMC [9] = experiment: Induction of HO-1 protein expression in Nrf2-deficient PDGF-stimulated rat VSMC; assay type: functional
VSMC [10] = experiment: Increase in HO-1 protein expression in rat VSMC at 5 uM after 16 hrs by immunoblot analysis; assay type: functional
Procedure, shortened: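 Rat aortic VSMCs treated 16 h with vehicle, compound (5 μM) or cobalt protoporphyrin (10 μM). Total lysates immunoblotted for HO-1 and actin. Three independent experiments.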

VSMC [11] = experiment: Antiproliferative activity against PDGF-stimulated rat VSMC assessed as inhibition of DNA synthesis at 5 uM after 24 hrs by [3H]-thymidine incorporation assay in presence of p38 kinase inhibitor SB203580; assay type: functional
Procedure, shortened: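 Rat aortic VSMCs starved 48 h. Treated with compound (5 μM), p38 inhibitor SB203580 (10 μM) and PDGF-BB (20 ng/mL) as indicated. Pulse-labelled with methyl-3H-thymidine (2 μCi/mL) for the final 6 h of 24 h. TCA-precipitated material was dissolved in 0.4 M NaOH and counted. n = 3, Student's t-test.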

Rattus norvegicus [12] = organism: Rattus norvegicus; experiment: Effect on p38 MAPK activation in PDGF-stimulated rat VSMC assessed as phosphorylation at 5 uM treated for 30 mins followed by stimulated with PDGF for 60 mins by immunoblot analysis
Procedure, shortened: (§3)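 Quiescent rat aortic VSMCs pretreated 30 min with vehicle or 5 μM compound, then stimulated with PDGF for 10 or 60 min. Total lysates immunoblotted for phospho-p38 and total p38. Three independent experiments.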

VSMC [13] = experiment: Inhibition of PDGF-induced DNA synthesis in rat VSMC assessed as [3H]thymidine incorporation into DNA at 5 uM treated for 30 mins before 24 hrs of PDGF challenge; assay type: functional
Procedure, shortened: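 Quiescent rat aortic VSMCs (starved 48 h) pretreated 30 min with 5 μM compound, then stimulated with PDGF-BB (20 ng/mL). Methyl-3H-thymidine (2 μCi/mL) pulse for the last 6 h of 24 h. TCA-insoluble radioactivity measured after NaOH solubilisation.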

[14] = target: Mitogen-activated protein kinase 8 (Rattus norvegicus) (UniProt P49185); experiment: Inhibition of JNK1/2 phosphorylation in PDGF-stimulated rat VSMC at 5 uM treated for 30 mins before 10 mins of cell stimulation by Western blot analysis; assay type: cell-based; procedure, shortened: as §1
Mitogen-activated protein kinase 8 (Rattus norvegicus), sequence (P49185 whole entry): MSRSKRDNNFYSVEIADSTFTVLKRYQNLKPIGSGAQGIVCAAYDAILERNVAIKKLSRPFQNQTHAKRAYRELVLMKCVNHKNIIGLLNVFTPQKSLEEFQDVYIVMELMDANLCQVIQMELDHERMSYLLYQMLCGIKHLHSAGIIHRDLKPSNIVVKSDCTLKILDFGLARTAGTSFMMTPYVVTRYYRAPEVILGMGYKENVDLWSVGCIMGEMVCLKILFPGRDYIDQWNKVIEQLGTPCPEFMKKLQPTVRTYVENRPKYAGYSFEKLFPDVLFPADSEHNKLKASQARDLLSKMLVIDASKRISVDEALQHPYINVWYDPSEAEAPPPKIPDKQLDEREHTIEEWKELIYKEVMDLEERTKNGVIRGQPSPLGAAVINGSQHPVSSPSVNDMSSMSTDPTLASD

VSMC [15] = experiment: Inhibition of PDGF-stimulated rat VSMC proliferation after 24 hrs; assay type: functional
Procedure, shortened: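 Quiescent rat aortic VSMCs treated with compound (1–10 μM) or vehicle, then stimulated with PDGF (20 ng/mL) for 24 h. Cells were counted; the increase in cell number in vehicle-treated cells was set to 100%.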

Rattus norvegicus [16] = organism: Rattus norvegicus; experiment: Inhibition of TNFalpha-induced NF-kappaB binding activity in rat VSMC at 5 uM pretreated for 30 mins before 45 mins of TNFalpha stimulation by gel shift assay
Procedure, shortened: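 Rat aortic VSMCs in six-well plates preincubated 30 min with vehicle or compound, then treated with TNF-α (10 ng/mL). NF-κB DNA binding in nuclear extracts measured by electrophoretic mobility shift assay.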

[17] = Cytotoxicity against rat VSMC assessed as cell viability at >25 uM after 48 hrs by trypan blue exclusion assay; assay type: cell-based; conditions: VSMC (vascular smooth muscle cells), read-out: Activity
Procedure, shortened: (§4)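 Cultured rat aortic VSMCs exposed to compound for 48 h. Viability by trypan blue exclusion, with cell morphology and detachment also noted.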

[18] = target: Mitogen-activated protein kinase 1 and 3 (ERK2 and ERK1) (Rattus norvegicus) (UniProt P63086+P21708); experiment: Inhibition of ERK1/2 phosphorylation in PDGF-stimulated rat VSMC at 5 uM treated for 30 mins before 10 mins of cell stimulation by Western blot analysis; procedure, shortened: as §1
Mitogen-activated protein kinase 1 and 3 (ERK2 and ERK1) (Rattus norvegicus), sequence (P21708 whole entry, looked up): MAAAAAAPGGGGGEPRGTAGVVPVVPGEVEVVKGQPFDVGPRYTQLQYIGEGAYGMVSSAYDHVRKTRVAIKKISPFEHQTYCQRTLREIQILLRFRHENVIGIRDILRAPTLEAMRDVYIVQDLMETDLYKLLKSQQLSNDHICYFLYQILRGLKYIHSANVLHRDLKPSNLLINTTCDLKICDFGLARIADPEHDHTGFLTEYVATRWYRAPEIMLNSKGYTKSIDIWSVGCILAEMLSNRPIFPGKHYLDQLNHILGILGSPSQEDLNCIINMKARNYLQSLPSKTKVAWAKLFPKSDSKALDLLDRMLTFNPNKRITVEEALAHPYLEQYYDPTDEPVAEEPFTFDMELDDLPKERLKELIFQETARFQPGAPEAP
Mitogen-activated protein kinase 1 and 3 (ERK2 and ERK1) (Rattus norvegicus), sequence (P63086 whole entry, looked up): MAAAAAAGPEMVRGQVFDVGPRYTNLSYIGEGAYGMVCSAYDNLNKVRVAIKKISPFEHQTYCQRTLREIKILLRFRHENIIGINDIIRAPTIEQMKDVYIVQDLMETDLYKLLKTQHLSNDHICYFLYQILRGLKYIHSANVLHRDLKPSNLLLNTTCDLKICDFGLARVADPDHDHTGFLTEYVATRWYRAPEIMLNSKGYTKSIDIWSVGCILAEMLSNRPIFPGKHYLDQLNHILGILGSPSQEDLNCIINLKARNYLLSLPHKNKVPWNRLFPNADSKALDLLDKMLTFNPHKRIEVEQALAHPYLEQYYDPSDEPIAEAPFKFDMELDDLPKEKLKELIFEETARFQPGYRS

VSMC [19] = experiment: Decrease in intracellular ROS level in PDGF-stimulated rat VSMC at 5 uM pretreated with compound for 30 mins measured after upto 23 hrs of post stimulation using H2DCF by flow cytometric analysis; assay type: functional, cell-based; procedure, shortened: as §2
Rattus norvegicus [20] = organism: Rattus norvegicus; experiment: Effect on p38 MAPK activation in PDGF-stimulated rat VSMC assessed as phosphorylation at 5 uM treated for 30 mins followed by stimulated with PDGF for 10 mins by immunoblot analysis; procedure, shortened: as §3
[21] = target: Signal transducer and activator of transcription 3 (Rattus norvegicus) (UniProt P52631); experiment: Inhibition of STAT3 phosphorylation in PDGF-stimulated rat VSMC at 5 uM treated for 30 mins before 10 mins of cell stimulation by Western blot analysis; procedure, shortened: as §1
Signal transducer and activator of transcription 3 (Rattus norvegicus), sequence (P52631 whole entry): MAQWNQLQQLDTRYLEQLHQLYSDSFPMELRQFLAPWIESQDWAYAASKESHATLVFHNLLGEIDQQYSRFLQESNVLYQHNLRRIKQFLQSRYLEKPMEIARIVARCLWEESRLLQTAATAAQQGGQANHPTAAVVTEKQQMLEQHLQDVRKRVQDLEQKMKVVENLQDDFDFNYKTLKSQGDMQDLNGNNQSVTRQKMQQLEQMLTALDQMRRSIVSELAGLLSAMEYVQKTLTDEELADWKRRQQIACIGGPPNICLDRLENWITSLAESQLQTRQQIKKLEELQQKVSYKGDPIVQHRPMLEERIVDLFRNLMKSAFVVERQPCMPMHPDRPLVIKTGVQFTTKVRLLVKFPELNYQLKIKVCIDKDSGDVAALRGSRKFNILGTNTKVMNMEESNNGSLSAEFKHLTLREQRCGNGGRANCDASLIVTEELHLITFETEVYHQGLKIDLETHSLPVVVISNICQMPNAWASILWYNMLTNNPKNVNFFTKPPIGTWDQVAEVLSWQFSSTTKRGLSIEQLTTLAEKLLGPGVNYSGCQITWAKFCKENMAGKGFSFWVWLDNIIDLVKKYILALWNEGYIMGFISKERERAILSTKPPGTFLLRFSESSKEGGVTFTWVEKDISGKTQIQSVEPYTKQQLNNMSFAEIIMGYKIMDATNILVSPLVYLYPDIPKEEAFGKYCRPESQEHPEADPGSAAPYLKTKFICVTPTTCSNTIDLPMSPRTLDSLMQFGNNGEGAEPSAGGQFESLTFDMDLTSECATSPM

[22] = Cell cycle arrest in PDGF-induced rat VSMC assessed as accumulation at G0/G1 phase at 5 uM treated for 30 mins followed by induced with PDGF for 28 hrs by propidium iodide staining by flow cytometry; assay type: functional, cell-based
Procedure, shortened: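 Quiescent rat aortic VSMCs pretreated 30 min with 5 μM compound, then stimulated with PDGF (20 ng/mL) for 28 h. Nuclei stained with propidium iodide; cell-cycle distribution by flow cytometry. n = 3.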

VSMC [23] = experiment: Inhibition of p38 phosphorylation in PDGF-stimulated rat VSMC at 5 uM treated for 30 mins before 10 mins of cell stimulation by Western blot analysis; assay type: cell-based; procedure, shortened: as §1
VSMC [24] = experiment: Accumulation of HIF-1alpha in PDGF-stimulated rat VSMC at 5 uM after 4 hrs by immunoblot analysis; assay type: functional
Procedure, shortened: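 Primary aortic smooth muscle cells from male Sprague-Dawley rats, made quiescent in serum-free DMEM for 24 h. Pretreated with compound or vehicle, then stimulated with PDGF. After 4 h, total cell lysates were immunoblotted for HIF-1α, with actin as loading control.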

[25] = Cytotoxicity against rat VSMC assessed as morphological changes at >25 uM after 48 hrs by trypan blue exclusion assay; procedure, shortened: as §4
VSMC [26] = experiment: Antiproliferative activity against PDGF-stimulated rat VSMC transfected with HO-1 siRNA assessed as growth arrest after 24 hrs by immunoblot analysis; assay type: functional; conditions: in the assay text read “by cell counting” for “by immunoblot analysis”
Procedure, shortened: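 Rat aortic VSMCs transfected with scrambled or HO-1-specific siRNA, then starved, treated with compound and stimulated with PDGF. Cells were counted after 24 h. HO-1 knockdown was checked by immunoblot. n = 3, Student's t-test.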

[27] = Cytotoxicity against rat VSMC assessed as detachment of the cells at >25 uM after 48 hrs by trypan blue exclusion assay; assay type: cell-based; procedure, shortened: as §4

O=C(/C=C/c1ccc(O)c(O)c1)OCCc1ccccc1 [CAFFEIC ACID PHENETHYL ESTER]
65%: viability at 48 h [17]
active: Activity (VSMC [3]) | inhibition (VSMC [5]) Dose-dependent effect | Activity (VSMC [6]) | inhibition (VSMC [7]) | Activity (VSMC [9]) | Activity (VSMC [10]) | Activity (Rattus norvegicus [12]) | Activity (VSMC [13]) | inhibition (VSMC [15]) Dose-dependent effect | Activity (VSMC [19]) | Activity (Rattus norvegicus [20]) | Activity [22] | Activity (VSMC [24])
Toxic: Activity [25] | Activity [27]
inactive: Activity (VSMC [1]) | Activity (Rattus norvegicus [2]) | Activity (VSMC [4]) | Activity (VSMC [8]) | inhibition (VSMC [11]) | Activity [14] | Activity (Rattus norvegicus [16]) | Activity [18] | Activity [21] | Activity (VSMC [23]) | growth inhibition (GI) (VSMC [26])
